The test system of experiment [1] is CCRF-CEM. In words: The chemosensitizing effect was measured against P-glycoprotein expressing CCRF-CEM cells in the presence of […]. It counts as functional. Conditions: Homo sapiens, read-out: ED50 (the source's name). Summed up:
(§1)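 CCRF-CEM vcr 100 cells (selected stepwise in vincristine; kept in 100 ng/mL vincristine until 1 week before use), RPMI 1640 with 10% FCS. Cytotoxicity of daunomycin or etoposide by MTT reduction, formazan dissolved in 2-propanol/0.04 N HCl, absorbance read. Modifier at 5 μM; six toxin concentrations, triplicate points, ED50 estimated. Reversion potency = toxin ED50 without/with modifier.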

In experiment [2] the test system is CCRF-CEM. Description: The reversion potency of compound was measured against P-glycoprotein expressing CCRF-CEM cells and expressed as the ratio of ED50 in the absence and presence […]. It counts as functional, Homo sapiens.
The subject of experiment [3] is CCRF-CEM. In words: The percentage uptake of [3H]daunomycin in resistant CCRF-CEM vcr 100 cells to sensitive CCRF-CEM cells in presence of the compound. It is filed as functional, cell-based. Conditions: Homo sapiens. In a few lines:
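Rapid-centrifugation uptake. Resistant CCRF-CEM vcr 100 and sensitive CCRF-CEM cells at 5×10^6 cells/mL in RPMI 1640 with 2% FCS. Modifier (final 5 μM, from 100× DMSO stock) added 10 min before [3H]daunomycin (0.4 μCi/mL; total daunomycin final 1 μmol/L). Sampled at 0–60 min, spun through phthalate oil, pellets solubilized in NaOH/SDS, counted by LSC. Expressed as % of sensitive-cell uptake.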

Experiment [4] concerns CCRF-CEM. In words: The effective dose was measured against P-glycoprotein expressing CCRF-CEM cells in the presence of 5 uM etoposide. It is filed as functional. Conditions: Homo sapiens, read-out: ED50 (the source's name). In a few lines:
as §1

The test system of experiment [5] is CCRF-CEM. In words: The reversion potency of compound was measured against P-glycoprotein expressing CCRF-CEM cells and expressed as the ratio of ED50 in the absence and presence of etoposide. It counts as functional, Homo sapiens. In a few lines: as §1
In experiment [6] the test system is CCRF-CEM. Description: The effective dose was measured against P-glycoprotein expressing CCRF-CEM cells in the presence of […]. It counts as functional. Conditions: Homo sapiens, read-out: ED50 (the source's name). In a few lines: as §1

For `O=C(CCc1ccccc1)c1ccccc1OCC(O)CN1CCOCC1` (stereo not given), the EC50 in experiment [1] came out at 359 nM. Besides, the RP in experiment [2] came out at 4.

`O=C(CCc1ccccc1)c1ccccc1OCC(O)CN1CCCCC1` (stereo not given): the Uptake in experiment [3] is 83%. Moreover, the EC50 in experiment [4] worked out at 3300 nM; in experiment [1], 46 nM. Moreover, the RP in experiment [5] came out at 1.1; in experiment [2], 30.

As to `CCCNCC(O)COc1ccccc1C(=O)CCc1ccccc1` (stereo not given) [PROPAFENONE], the Uptake in experiment [3] was found to be 65%. Also, the EC50 in experiment [1] stood at 88 nM. Besides, the RP in experiment [2] is 16.

As for `Cc1ccccc1N1CCN(CC(O)COc2ccccc2C(=O)CCc2ccccc2)CC1` (stereo not given), the Uptake in experiment [3] was 96%. Besides, the EC50 in experiment [4] was determined as 648 nM; in experiment [1] it was 43 nM. For the same compound, the figures for the RP in experiment [5] and in experiment [2] were 5.4 and 33, respectively.

Consider `CCN(CC)CC(O)COc1ccccc1C(=O)CCc1ccccc1` (stereo not given), for which the Uptake in experiment [3] was 68%. In addition, the values for the EC50 in experiment [4] and in experiment [1] were 3400 nM and 115 nM, respectively. Besides, the RP in experiment [2] was 12.

For `CC(C)N(CC(O)COc1ccccc1C(=O)CCc1ccccc1)C(C)C` (stereo not given), in experiment [3], the Uptake turned out to be 82%. Moreover, the EC50 in experiment [1] is 65 nM. For the same compound, the RP in experiment [2] came out at 22.

As for `CCCN(C)CC(O)COc1ccccc1C(=O)CCc1ccccc1` (stereo not given), the EC50 in experiment [1] turned out to be 55 nM. In experiment [2], the RP came out at 26.

As for `CC(=O)c1ccccc1OCC(O)CN1CCCCC1` (stereo not given), the EC50 in experiment [1] was 770 nM. Besides, the RP in experiment [2] is 2.

`COc1ccc(N2CCN(CC(O)COc3ccccc3C(=O)CCc3ccccc3)CC2)cc1` (stereo not given): the Uptake in experiment [3] amounted to 96%. The figures for the EC50 in experiment [4] and in experiment [1] were 948 nM and 33 nM, respectively. In addition, the RP came out at 3.7 in experiment [5] and 42 in experiment [2].

Take `COc1ccc(CCN(C)CCCC(C#N)(c2ccc(OC)c(OC)c2)C(C)C)cc1OC` (stereo not given): the Uptake in experiment [3] worked out at 79%. Also, the EC50 in experiment [4] turned out to be 3400 nM; in experiment [6], 45 nM.

As for `O=C(CCc1ccccc1)c1ccccc1OCC(O)CN1CCCC1` (stereo not given), in experiment [1], the EC50 was determined as 70 nM. Moreover, the RP in experiment [2] was 20.

On to `CCCNCC(O)c1oc2ccccc2c1CCc1ccccc1` (stereo not given), for which, in experiment [1], the EC50 was 198 nM. The RP in experiment [2] was determined as 7.

Regarding `CCN(CC)CC(O)COc1ccccc1C(=O)c1ccccc1` (stereo not given), the EC50 in experiment [1] was 150 nM. Moreover, in experiment [2], the RP is 9.

Consider `O=C(CCc1ccccc1)c1ccccc1OCC(O)CN1CCN(c2ccc(F)cc2)CC1` (stereo not given), for which the Uptake in experiment [3] worked out at 92%. Moreover, the EC50 came to 1020 nM in experiment [4] and 41 nM in experiment [1]. For the same compound, the RP in experiment [5] amounted to 3.4; in experiment [2] it was 34.

The values are drawn from ChEMBL document CHEMBL1128475, “Synthesis, pharmacologic activity, and structure-activity relationships of a series of propafenone-related modulators of multidrug resistance” (1995).
